Screening data (PubChem)
In the library only some 2.3% were active in any assay of this set; here they are far more common.
GalR3 antagonist = antagonists of human GalR3 | O60755 | HEK293 GalR3-CNG cAMP membrane potential fluorescence; galR3 body fused to GalR1 C-terminus | inhibition, % at 3 µM | hit rate 0.44% among 360,000;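 active = inhibition above the screen-wide average plus 3 SD, cut at about 13% in these data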;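 also: forskolin and galanin both at EC90 stimulate the cells; cAMP rise reported by CNG channel membrane potential dye signal; 0% = forskolin plus galanin with DMSO and 100% = forskolin alone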
Target sequence (O60755 1-299 limits assumed): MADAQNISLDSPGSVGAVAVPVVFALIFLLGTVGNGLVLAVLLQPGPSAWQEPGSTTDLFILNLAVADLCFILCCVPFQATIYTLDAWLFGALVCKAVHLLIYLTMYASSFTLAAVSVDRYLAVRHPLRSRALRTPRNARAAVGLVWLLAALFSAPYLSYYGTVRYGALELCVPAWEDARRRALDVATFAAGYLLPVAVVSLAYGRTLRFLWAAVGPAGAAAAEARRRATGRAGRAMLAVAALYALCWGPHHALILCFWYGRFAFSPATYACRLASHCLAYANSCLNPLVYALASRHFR
CHT allo act = human CHT allosteric activation; hit rate 0.49% among 310,000; Q9GZV3; B-score at 10 µM; CHT-expressing cells, membrane potential dye, choline EC20; stronger effect = higher value; LV-AA mutant CHT in HEK293 cells;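 active = initial fluorescence not abnormally high and integrated response B-score, plate-corrected, over 3 SD above library mean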
NR2E3 ag-1 = activates human NR2E3 receptor. Q9Y5X4. CHO-S Gal4-NCOR/VP16-NR2E3 two-hybrid, luciferase. inhibition of corepressor binding, % at 3.98 µM. hit rate 0.35% among 360,000. AID 602229;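 active = inhibition above the mean of all tested compounds plus 3 SD, cut at about 70% in these data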;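 also: 0% = DMSO with NR2E3 transfected cells and 100% = cells lacking NR2E3 construct; higher means lower luciferase signal from less NR2E3 corepressor binding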
Target sequence (Q9Y5X4 whole entry, looked up, the tested form may be a part): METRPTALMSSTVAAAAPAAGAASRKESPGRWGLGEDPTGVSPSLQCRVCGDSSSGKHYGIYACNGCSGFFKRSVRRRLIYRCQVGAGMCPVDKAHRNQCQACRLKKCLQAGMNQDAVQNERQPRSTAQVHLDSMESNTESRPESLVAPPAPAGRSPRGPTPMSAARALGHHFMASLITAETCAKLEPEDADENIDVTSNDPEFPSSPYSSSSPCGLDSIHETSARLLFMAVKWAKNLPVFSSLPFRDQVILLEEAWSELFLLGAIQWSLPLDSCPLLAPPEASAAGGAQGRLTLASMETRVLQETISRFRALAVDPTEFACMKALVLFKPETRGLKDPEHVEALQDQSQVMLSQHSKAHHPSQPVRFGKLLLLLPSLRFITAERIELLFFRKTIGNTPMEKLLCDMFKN
CHT block = inhibits the human high affinity choline transporter | CHT-expressing cells, membrane potential dye, choline response; stronger effect = lower value | B-score at 10 µM | hit rate 0.86% among 310,000 | AID 488975;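 active = B-score over 3 SD under the library average, and starting fluorescence ratio not unusually high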;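 also: choline stimulus applied at its EC90 after an EC20 pre-addition; B-score computed on integrated fluorescence ratio after choline addition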
COUP-TFII inh = blocks human COUP-TFII nuclear receptor | AID 686940 | inhibition, % at 8.6 µM | HEK293T NGFI-A luciferase reporter, luminescence | hit rate 0.7% among 370,000 | P24468;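 active = inhibition above a per-plate cutoff, mean inhibition of test wells between control levels plus 3 SD, cut at about 38% in these data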;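 also: cells cotransfected with COUP-TFII expression vector driving the NGFI-A reporter; 0% = median of COUP-TF2 test wells and 100% = reporter-only cells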
NR2E3 ag-2 = activates human photoreceptor nuclear receptor NR2E3; Q9Y5X4; GST-NR2E3/biotin-RetCOR TR-FRET, 1536-well; inhibition of corepressor binding, % at 4.78 µM; hit rate 0.12% among 320,000;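 active = percent inhibition above the cutoff of mean plus 3 SD of all tested compounds, set per screening campaign, cut at about 20% in these data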;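 also: 0% = DMSO wells and 100% = biotin wells as full block of FRET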
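Material: NR2E3–RetCOR corepressor complex | Quantity: 1.35 nM GST-tagged NR2E3 final | Schedule: 5 h at 4 °C | Replication: Singlicate compound wells | Reagent: RetCOR corepressor, biotinylated, 7 nM | Controls: Biotin wells as high control, 0.6% DMSO wells as low control | Signal: TR-FRET, Eu(K)-anti-GST donor, streptavidin-D2 acceptor, ex 340, em 617/671 nm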
CHT inh conf = confirmation of human choline transporter CHT inhibitors; shares compounds with CHT block; CHT-expressing cells, choline membrane potential dye; LV-to-AA substituted CHT, HEK293 cells; CHT activity remaining % of control (stronger effect = lower value), % at 10 µM; hit rate 70% among 2,400; AID 493221;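 active = choline transporter activity left, mean of duplicates at 10 µM, below buffer-only control mean minus 3 SD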;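 also: depolarization triggered by choline at its EC90 following an EC20 pre-addition; 0% = hemicholinium-3 full block and 100% = buffer-only control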
HEK293 MPD ctr = activity in parental HEK293 cells lacking CHT. membrane potential ratio readout (active if shifted either direction beyond buffer ±3SD; no single direction) at 10 µM. membrane potential dye, choline response; active = decrease or increase beyond buffer ±3SD. hit rate 4% among 2,400. shares compounds with CHT block;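 also: parental cells lack the transporter so any hit is non-specific; ratio is peak minus trough fluorescence over baseline after EC90 choline challenge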
The depositor's hits bear a star.

Cc1ccnc(N/N=C/c2ccccc2)n1 was read as GalR3 antagonist 7.2, CHT allo act inactive, NR2E3 ag-1 -79.0, CHT block inactive, COUP-TFII inh -29.8 and NR2E3 ag-2 -3.1.
`CN(CCOC(=O)c1cc2ccccc2o1)C1CN(Cc2cn(Cc3ccccc3F)nn2)S(=O)(=O)C1` (stereo not given) gave COUP-TFII inh -11.7.
Oc1c(Br)cc(Cl)cc1C=Nc1ccccc1Br was read as GalR3 antagonist -7.1, CHT allo act inactive, NR2E3 ag-1 -23.0, CHT block -7.12*, COUP-TFII inh 4.6, NR2E3 ag-2 0.2, CHT inh conf 67.6%* and HEK293 MPD ctr inactive.
For Cc1ccc(S(=O)(=O)N/N=C/c2cc(Br)ccc2O)cc1 the results were GalR3 antagonist 1.8, CHT allo act inactive, NR2E3 ag-1 -1.9, CHT block -5.59*, COUP-TFII inh -3.4, NR2E3 ag-2 -0.3, CHT inh conf 67.4%* and HEK293 MPD ctr inactive.
Screening CCOc1ccc(S(=O)(=O)Nc2cccc(C(=O)NCC(c3ccco3)N3CCCC3)c2)cc1 (stereo not given) returned GalR3 antagonist 0.7, NR2E3 ag-1 15.8, COUP-TFII inh -2.5 and NR2E3 ag-2 0.8.
Screening COC(=O)C1CN(Cc2cn(Cc3ccccc3)nn2)CCS(=O)(=O)N1Cc1ccc(OC)cc1 (stereo not given) returned COUP-TFII inh -3.4.
COc1ccc2cc3[n+](cc2c1O)CCc1cc2c(cc1-3)OCO2 was read as GalR3 antagonist -6.8, NR2E3 ag-1 -39.8 and COUP-TFII inh -3.4.
`O=C(O)CCC(=O)Nc1ccc(N=Nc2ccccc2)cc1` gave NR2E3 ag-1 -7.6.
O=C(CSc1cccc[n+]1[O-])N1CCCCCC1 was read as GalR3 antagonist 0.8, CHT allo act inactive, NR2E3 ag-1 -7.0, CHT block inactive, COUP-TFII inh -1.7 and NR2E3 ag-2 -1.4.
For CCCCc1cc(-c2n[nH]c(=S)o2)c2ccccc2n1 the results were GalR3 antagonist -10.1, CHT allo act inactive, NR2E3 ag-1 -22.0, CHT block -8.36*, COUP-TFII inh 0.1, NR2E3 ag-2 2.1, CHT inh conf 66.9%* and HEK293 MPD ctr inactive.
Cc1ccc(C)c(NCC(=O)NNC(=S)Nc2ccccc2)c1 was read as GalR3 antagonist -4.0, CHT allo act inactive, NR2E3 ag-1 -3.3, CHT block -6.19*, COUP-TFII inh 1.0, NR2E3 ag-2 4.9, CHT inh conf 67.2%* and HEK293 MPD ctr inactive.
Screening CCOc1ccc2nc(Cl)c(CN(C(C)=O)C3CCCCC3)cc2c1 returned GalR3 antagonist -0.5, CHT allo act inactive, NR2E3 ag-1 -18.8, CHT block -5.55*, COUP-TFII inh 13.7, NR2E3 ag-2 -0.8, CHT inh conf inactive and HEK293 MPD ctr inactive.
Screening CCOCCCN(C)C1CCN(C(=O)c2oc3ccccc3c2NC(=O)c2cccc([N+](=O)[O-])c2)CC1 returned GalR3 antagonist -8.7, CHT allo act inactive, NR2E3 ag-1 13.0, CHT block -6.34*, COUP-TFII inh 3.5, NR2E3 ag-2 -1.2, CHT inh conf 38.4%* and HEK293 MPD ctr 4.31*.
For Cc1ccc(N2CC(C(=O)Nc3ncc([N+](=O)[O-])s3)CC2=O)cc1 (stereo not given) the results were GalR3 antagonist -4.8, CHT allo act inactive, NR2E3 ag-1 9.4, CHT block -5.02*, COUP-TFII inh -14.2, NR2E3 ag-2 -1.7, CHT inh conf 49.6%* and HEK293 MPD ctr inactive.
Screening COc1ccc(Br)cc1CN(C)CC(=O)Nc1cccc(S(=O)(=O)N2CCCC2)c1 returned GalR3 antagonist -3.1, NR2E3 ag-1 -3.9 and COUP-TFII inh 22.4.
`COc1ccc(-c2sc(Nc3ccc(F)c(F)c3F)nc2CCC(=O)NN)cc1` gave GalR3 antagonist -3.9, CHT allo act inactive, NR2E3 ag-1 0.8, CHT block -5.16*, COUP-TFII inh -3.4, NR2E3 ag-2 0.5, CHT inh conf inactive and HEK293 MPD ctr inactive.
CN[C@H]1C[C@H]2c3[nH]c4cccc(-c5cccc(F)c5)c4c3CCN2C(=O)[C@H]1[C@H](C)O was read as COUP-TFII inh -5.6.
Screening CC1CC(C)CN(C(=O)c2nn(C)c3c2CSc2ccccc2-3)C1 (stereo not given) returned CHT allo act inactive, NR2E3 ag-1 -6.6, CHT block inactive, COUP-TFII inh 8.5 and NR2E3 ag-2 -1.9.
Cc1cc(OCc2cc(C(=O)NCCN3CCCCC3CO)no2)cc(C)c1Cl (stereo not given) was read as GalR3 antagonist -1.3, CHT allo act inactive, NR2E3 ag-1 -3.4, CHT block -5.37*, COUP-TFII inh 0.5, NR2E3 ag-2 -2.7, CHT inh conf 48.8%* and HEK293 MPD ctr inactive.
Screening CC(C)c1ccc(NC(=O)CSc2nc(=O)n(CCCN3CCOCC3)c3c2CCC3)cc1 returned GalR3 antagonist -0.2, CHT allo act inactive, NR2E3 ag-1 -26.3, CHT block -4.95*, COUP-TFII inh 11.1, NR2E3 ag-2 -0.5, CHT inh conf 38.2%* and HEK293 MPD ctr inactive.
Screening CCCCOc1cccc(C(=O)NNC(=S)NC2CCCCC2)c1 returned GalR3 antagonist -2.4, CHT allo act inactive, NR2E3 ag-1 -16.4, CHT block -8.78*, COUP-TFII inh 8.3, NR2E3 ag-2 3.0, CHT inh conf 68.8%* and HEK293 MPD ctr inactive.
`CC(=O)N1c2ccc(S(=O)(=O)NCCC(=O)NC3CCCCCC3)cc2CC1C` (stereo not given) gave GalR3 antagonist -7.8, CHT allo act inactive, NR2E3 ag-1 0.8, CHT block inactive, COUP-TFII inh -4.9 and NR2E3 ag-2 -0.8.
